The source of these data is ChEMBL document CHEMBL4190262, “Tuning of β-glucosidase and α-galactosidase inhibition by generation and in situ screening of a library of pyrrolidine-triazole hybrid molecules” (Eur J Med Chem, 2017).

Assay [1] has as its system Aspergillus niger. Kind of assay: Inhibition of Aspergillus niger amyloglucosidase at 1 mM using p-nitrophenyl glycopyranoside preincubated for 5 mins followed by substrate addition measured after 20 mins by visible absorption spectroscopic method relative to control. An outline of the steps:
(§1)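 Test compound at 1 mM in well. Mix: 0.01–0.5 units/mL enzyme plus 10 mM p-nitrophenyl glycopyranoside (aqueous solution), buffered to the enzyme's optimal pH. Enzyme and inhibitor preincubated 5 min at rt. Substrate then added and incubated 20 min at 37 °C. Stopped with sodium borate (pH 9.8). p-Nitrophenolate read at 405 nm. Duplicates averaged.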

Assay [2] concerns Prunus dulcis. Kind of assay: Inhibition of almond beta-glucosidase at 1 mM using p-nitrophenyl glycopyranoside preincubated for 5 mins followed by substrate addition measured after 20 mins by visible absorption spectroscopic method relative to control. An outline of the steps:
as §1

In assay [3] the test system is Saccharomyces cerevisiae. In words: Inhibition of yeast alpha glucosidase at 1 mM using p-nitrophenyl glycopyranoside preincubated for 5 mins followed by substrate addition measured after 20 mins by visible absorption spectroscopic method relative to control. The gist of the method: as §1
Assay [4] has as its system Cornu aspersum. Kind of assay: Inhibition of snail beta-mannosidase at 1 mM using p-nitrophenyl glycopyranoside preincubated for 5 mins followed by substrate addition measured after 20 mins by visible absorption spectroscopic method relative to control. An outline of the steps: as §1
Assay [5] is filed under the species Bos taurus. In words: Inhibition of bovine kidney alpha-L-fucosidase at 1 mM using p-nitrophenyl glycopyranoside preincubated for 5 mins followed by substrate addition measured after 20 mins by visible absorption spectroscopic method relative to control. The gist of the method:
as §1

Assay [6] concerns the target T1, Alpha-mannosidase (Canavalia ensiformis) (UniProt C0HJB3).
T1 sequence (whole entry): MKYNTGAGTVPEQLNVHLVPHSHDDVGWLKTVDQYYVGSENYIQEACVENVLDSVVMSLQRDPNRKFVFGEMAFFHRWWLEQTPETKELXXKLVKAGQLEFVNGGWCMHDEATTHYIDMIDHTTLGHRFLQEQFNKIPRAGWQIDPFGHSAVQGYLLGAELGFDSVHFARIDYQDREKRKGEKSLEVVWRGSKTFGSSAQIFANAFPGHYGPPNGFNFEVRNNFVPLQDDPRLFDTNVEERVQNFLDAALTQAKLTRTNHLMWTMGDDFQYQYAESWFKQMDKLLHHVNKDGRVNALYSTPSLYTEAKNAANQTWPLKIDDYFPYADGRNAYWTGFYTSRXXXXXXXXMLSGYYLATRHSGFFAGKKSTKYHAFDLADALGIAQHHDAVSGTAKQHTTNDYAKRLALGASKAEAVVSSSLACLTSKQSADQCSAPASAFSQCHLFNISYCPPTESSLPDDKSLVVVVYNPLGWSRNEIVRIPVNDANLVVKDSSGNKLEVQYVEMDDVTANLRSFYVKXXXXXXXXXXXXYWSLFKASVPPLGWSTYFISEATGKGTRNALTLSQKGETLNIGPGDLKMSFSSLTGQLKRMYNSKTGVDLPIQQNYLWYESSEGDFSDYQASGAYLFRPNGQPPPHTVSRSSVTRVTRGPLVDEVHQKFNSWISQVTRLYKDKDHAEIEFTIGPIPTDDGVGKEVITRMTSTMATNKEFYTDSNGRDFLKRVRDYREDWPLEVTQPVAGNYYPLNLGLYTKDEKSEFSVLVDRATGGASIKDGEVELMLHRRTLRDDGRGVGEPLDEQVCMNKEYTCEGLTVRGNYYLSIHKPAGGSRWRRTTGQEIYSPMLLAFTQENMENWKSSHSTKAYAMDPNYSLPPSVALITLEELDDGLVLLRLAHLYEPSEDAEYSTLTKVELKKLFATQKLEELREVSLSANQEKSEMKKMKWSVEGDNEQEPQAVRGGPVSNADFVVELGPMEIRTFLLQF
Kind of assay: Inhibition of jack bean alpha-mannosidase at 1 mM using p-nitrophenyl glycopyranoside preincubated for 5 mins followed by substrate addition measured after 20 mins by visible absorption spectroscopic method relative to control. An outline of the steps:
as §1

Assay [7] deals with Oryza sativa. Kind of assay: Inhibition of rice alpha-glucosidase at 1 mM using p-nitrophenyl glycopyranoside preincubated for 5 mins followed by substrate addition measured after 20 mins by visible absorption spectroscopic method relative to control. The gist of the method:
as §1

In assay [8] the target is Beta-galactosidase (Escherichia coli) (UniProt Q8VNN2). Kind of assay: Inhibition of Escherichia coli beta-galactosidase at 1 mM using p-nitrophenyl glycopyranoside preincubated for 5 mins followed by substrate addition measured after 20 mins by visible absorption spectroscopic method relative to control. The gist of the method: as §1
Sequence of Beta-galactosidase (Escherichia coli) (Q8VNN2 whole entry, looked up): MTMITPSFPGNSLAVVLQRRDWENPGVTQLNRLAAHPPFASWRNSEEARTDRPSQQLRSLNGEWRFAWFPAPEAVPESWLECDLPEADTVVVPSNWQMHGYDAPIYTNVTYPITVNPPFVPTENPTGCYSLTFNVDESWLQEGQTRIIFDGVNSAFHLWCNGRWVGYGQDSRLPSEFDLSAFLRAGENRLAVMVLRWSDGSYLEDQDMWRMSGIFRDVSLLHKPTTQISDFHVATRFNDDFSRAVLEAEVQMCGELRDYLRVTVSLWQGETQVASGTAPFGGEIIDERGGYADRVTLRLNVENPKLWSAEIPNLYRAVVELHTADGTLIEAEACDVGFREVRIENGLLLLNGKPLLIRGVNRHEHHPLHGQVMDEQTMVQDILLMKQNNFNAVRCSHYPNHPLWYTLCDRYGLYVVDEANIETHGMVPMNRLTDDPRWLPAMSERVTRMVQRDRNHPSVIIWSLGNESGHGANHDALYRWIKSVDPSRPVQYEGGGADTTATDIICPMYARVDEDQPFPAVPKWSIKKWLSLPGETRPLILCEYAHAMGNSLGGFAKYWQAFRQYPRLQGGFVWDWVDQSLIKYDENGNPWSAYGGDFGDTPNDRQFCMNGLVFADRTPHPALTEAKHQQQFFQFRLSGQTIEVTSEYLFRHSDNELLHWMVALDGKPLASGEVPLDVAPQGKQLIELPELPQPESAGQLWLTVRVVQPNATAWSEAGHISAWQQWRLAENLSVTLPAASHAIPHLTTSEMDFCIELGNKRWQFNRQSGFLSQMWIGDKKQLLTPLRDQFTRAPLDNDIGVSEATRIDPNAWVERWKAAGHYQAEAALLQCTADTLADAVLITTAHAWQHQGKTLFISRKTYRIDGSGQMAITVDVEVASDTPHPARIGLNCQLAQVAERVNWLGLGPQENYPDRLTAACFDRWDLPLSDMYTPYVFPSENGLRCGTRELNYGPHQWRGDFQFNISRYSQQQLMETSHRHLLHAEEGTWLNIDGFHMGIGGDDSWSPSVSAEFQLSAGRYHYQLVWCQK
The nature of assay [9]: Inhibition of bovine kidney alpha-L-fucosidase using p-nitrophenyl glycopyranoside preincubated for 5 mins followed by substrate addition measured after 20 mins by visible absorption spectroscopic method. Details: species or system Bos taurus.
Assay [10] relates to Canavalia ensiformis. Kind of assay: Inhibition of jack bean beta-N-acetylglucosaminidase at 1 mM using p-nitrophenyl glycopyranoside preincubated for 5 mins followed by substrate addition measured after 20 mins by visible absorption spectroscopic method relative to control. The gist of the method:
as §1

Assay [11] deals with Alpha-galactosidase (Coffea arabica) (UniProt Q42656). Kind of assay: Inhibition of coffee beans alpha-galactosidase at 1 mM using p-nitrophenyl glycopyranoside preincubated for 5 mins followed by substrate addition measured after 20 mins by visible absorption spectroscopic method relative to control. The gist of the method: as §1
Sequence of Alpha-galactosidase (Coffea arabica) (Q42656 16-378 limits assumed): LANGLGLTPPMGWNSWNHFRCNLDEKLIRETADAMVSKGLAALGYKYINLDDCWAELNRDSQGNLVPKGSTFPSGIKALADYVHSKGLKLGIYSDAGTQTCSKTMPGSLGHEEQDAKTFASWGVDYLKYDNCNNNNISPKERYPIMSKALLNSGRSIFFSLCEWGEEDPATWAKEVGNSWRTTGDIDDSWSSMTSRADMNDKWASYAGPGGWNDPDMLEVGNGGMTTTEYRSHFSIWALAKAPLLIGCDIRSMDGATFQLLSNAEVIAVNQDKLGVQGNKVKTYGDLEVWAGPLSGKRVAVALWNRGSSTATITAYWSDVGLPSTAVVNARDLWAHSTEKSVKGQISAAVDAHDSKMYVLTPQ
The target in assay [12] is T2, Beta-galactosidase (Aspergillus oryzae) (UniProt B7VU80).
T2 sequence (whole entry): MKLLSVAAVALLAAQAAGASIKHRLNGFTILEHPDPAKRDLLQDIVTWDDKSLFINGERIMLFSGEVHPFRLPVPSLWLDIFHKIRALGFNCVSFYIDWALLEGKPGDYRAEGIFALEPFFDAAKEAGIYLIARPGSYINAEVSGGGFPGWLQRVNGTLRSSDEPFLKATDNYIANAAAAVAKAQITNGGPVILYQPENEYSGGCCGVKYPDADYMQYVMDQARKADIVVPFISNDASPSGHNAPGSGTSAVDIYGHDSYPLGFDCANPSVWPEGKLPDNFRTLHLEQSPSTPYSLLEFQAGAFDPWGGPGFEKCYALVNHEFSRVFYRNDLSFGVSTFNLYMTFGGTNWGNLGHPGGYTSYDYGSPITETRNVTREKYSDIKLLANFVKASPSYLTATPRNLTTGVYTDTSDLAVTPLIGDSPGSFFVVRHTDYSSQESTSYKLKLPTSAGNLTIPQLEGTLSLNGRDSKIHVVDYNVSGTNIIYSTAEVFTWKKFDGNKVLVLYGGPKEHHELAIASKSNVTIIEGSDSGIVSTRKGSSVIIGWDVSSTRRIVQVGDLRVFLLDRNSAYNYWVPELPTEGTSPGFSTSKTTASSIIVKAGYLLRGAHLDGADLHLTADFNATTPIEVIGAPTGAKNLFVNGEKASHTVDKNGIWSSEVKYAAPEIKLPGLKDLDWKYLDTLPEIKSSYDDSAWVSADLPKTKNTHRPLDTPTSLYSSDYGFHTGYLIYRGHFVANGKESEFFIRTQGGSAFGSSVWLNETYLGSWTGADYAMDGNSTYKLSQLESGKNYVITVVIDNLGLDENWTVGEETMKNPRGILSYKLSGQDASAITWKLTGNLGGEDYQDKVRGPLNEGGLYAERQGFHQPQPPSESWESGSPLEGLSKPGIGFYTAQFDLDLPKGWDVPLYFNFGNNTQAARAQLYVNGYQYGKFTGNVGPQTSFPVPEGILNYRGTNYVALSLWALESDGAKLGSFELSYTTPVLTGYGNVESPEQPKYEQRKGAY
In words: Inhibition of Aspergillus oryzae beta-galactosidase at 1 mM using p-nitrophenyl glycopyranoside preincubated for 5 mins followed by substrate addition measured after 20 mins by visible absorption spectroscopic method relative to control. An outline of the steps:
as §1

Calls of active or inactive are those of the source. The rule behind the calls is not given here.

Usually inhibition stands for the change of the read-out against control, counted positive when it falls. Broadly, the IC50 is the concentration needed to halve the response being measured. Higher therefore signals weaker potency. Turning to `O[C@@H]1[C@H](O)CN[C@@H]1c1cn(Cc2ccccc2)nn1`, the inhibition entry in assay [1], in assay [2], in [3], in assay [4], in assay [6] and in assay [7] was “inactive” throughout. Moreover, the inhibition entry in [8], in [10], in assay [11] and in assay [12] was “inactive” in each case. The inhibition in [5] amounted to 84%. The concentration for half-maximal inhibition (IC50) in assay [9] came out at 168 µM.
